This passage reports MIC, PI and Activity results from ChEMBL document CHEMBL1275336, “Identification of a novel pyrrole derivative endowed with antimycobacterial activity and protection index comparable to that of the current antitubercular drugs streptomycin and rifampin” (Bioorg Med Chem, 2010).

Test [1] concerns Mycobacterium tuberculosis. Description: Antimycobacterial activity against Mycobacterium tuberculosis CIP 103471 after 3 to 28 days by twofold dilution method. The class given is functional. The gist of the method: (§1)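 Twofold agar dilution in Middlebrook 7H11 with 10% OADC; plates held at 37 °C for 3 or 28 days. MIC is the lowest concentration giving complete inhibition of visible mycobacterial growth. Rifampin, streptomycin and BM521 served as references.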

In test [2] the test system is Mycobacterium tuberculosis. The experiment in a line: Antimycobacterial activity against Mycobacterium tuberculosis H37Rv ATCC 27294 after 3 to 28 days by twofold dilution method. It counts as functional. The gist of the method:
as §1

Test [3] can be described thus: Protection index, ratio of CC50 for Mycobacterium tuberculosis infected mouse J774A1 cells to MIC for Mycobacterium tuberculosis H37Rv ATCC 27294. The class given is functional, J774.A1.
Test [4] concerns Mycobacterium tuberculosis. The experiment in a line: Antimycobacterial activity against Mycobacterium tuberculosis H37Rv ATCC 27294 infected in mouse J774A1 cells assessed as reduction of bacterial growth at 1 ug/ml after 6 days relative to untreated control. The class given is functional, J774.A1. On the set-up: scale not given: the % may be the effect or the level left.
The test system of test [5] is Mycobacterium tuberculosis. Description: Antimycobacterial activity against Mycobacterium tuberculosis H37Rv ATCC 27294 infected in mouse J774A1 cells assessed as reduction of bacterial growth at 0.125 ug/ml after 6 days relative to untreated control. The class given is functional, J774.A1. Further details: scale not given: the % may be the effect or the level left.

The test system of test [6] is Mycobacterium tuberculosis. The experiment in a line: Antimycobacterial activity against Mycobacterium tuberculosis H37Rv ATCC 27294 infected in mouse J774A1 cells assessed as reduction of bacterial growth at 0.5 ug/ml after 6 days relative to untreated control. On the set-up: scale not given: the % may be the effect or the level left. The class given is functional, J774.A1.

For test [7], the system named is Mycobacterium tuberculosis. The experiment in a line: Antimycobacterial activity against Mycobacterium tuberculosis H37Rv ATCC 27294 infected in mouse J774A1 cells assessed as reduction of bacterial growth at 0.25 ug/ml after 6 days relative to untreated control. It counts as functional, J774.A1. Further details: scale not given: the % may be the effect or the level left.

Structures are written as SMILES. ≈ marks a conversion by molar mass, not a printed value.

In the case of `CCCc1ccc(-n2c(-c3ccc(OC)cc3)cc(CN3CCSCC3)c2C)cc1`, the MIC in test [1] and in test [2] was 0.25 µg/mL (≈ 0.594 µM) each time. Further, the PI in test [3] was 49.12.

Compound `Cc1c(CN2CCSCC2)cc(-c2ccc(F)cc2)n1-c1ccc(C(F)(F)F)cc1` showed an MIC in test [2] of 8 µg/mL (≈ 18.4 µM). Also, in test [3], the PI was 0.29.

In test [2], `COc1ccccc1-c1cc(CN2CCSCC2)c(C)n1-c1ccc(F)cc1` had a minimum inhibitory concentration (MIC) greater than 16 µg/mL.

Take `CCCc1ccc(-n2c(-c3ccc(SC)cc3)cc(CN3CCSCC3)c2C)cc1`: the results for the minimal inhibitory concentration (MIC) in test [1] and in test [2] were 0.5 µg/mL (≈ 1.14 µM) and 0.125 µg/mL (≈ 0.286 µM), respectively. Besides, in test [3], the PI was 202.

Take `CCc1ccc(-c2cc(CN3CCSCC3)c(C)n2-c2ccc(SC)cc2)cc1`: the minimum inhibitory concentration (MIC) was 1 µg/mL (≈ 2.37 µM) in test [1] and 0.25 µg/mL (≈ 0.591 µM) in test [2]. The PI in test [3] was 102.96.

As to `CSc1ccc(-c2cc(CN3CCSCC3)c(C)n2-c2ccc(F)cc2)cc1`, the values for the minimum inhibitory concentration (MIC) in test [1] and in test [2] were less than 0.125 µg/mL and 0.125 µg/mL (≈ 0.303 µM), respectively. In addition, the Activity was found to be 99.81% in test [4], 96.12% in test [5], 99.72% in test [6] and 99.02% in test [7]. For the same compound, the PI in test [3] is recorded as greater than 1000.

In test [2], `Cc1c(CN2CCSCC2)cc(-c2ccc(C(F)(F)F)cc2)n1-c1ccc(F)cc1` gave an MIC of 1 µg/mL (≈ 2.3 µM). Besides, the PI in test [3] was 8.46.

Turning to `COc1ccc(-n2c(-c3ccc(C)cc3)cc(CN3CCSCC3)c2C)cc1`, the minimal inhibitory concentration (MIC) in test [1] came to 1 µg/mL (≈ 2.55 µM); in test [2], 2 µg/mL (≈ 5.09 µM). The PI in test [3] was determined as 6.57.

As to `Cc1c(CN2CCSCC2)cc(-c2ccc(F)cc2)n1-c1ccccc1C(F)(F)F`, the MIC in test [2] stood at 4 µg/mL (≈ 9.21 µM). Besides, in test [3], the PI was 0.65.

On to `CO[C@H]1/C=C/O[C@@]2(C)Oc3c(C)c(O)c4c(O)c(c(/C=N/N5CCN(C)CC5)c(O)c4c3C2=O)NC(=O)/C(C)=C\C=C\[C@H](C)[C@H](O)[C@@H](C)[C@@H](O)[C@@H](C)[C@H](OC(C)=O)[C@@H]1C` [RIFAMPIN], for which the minimal inhibitory concentration (MIC) in test [1] and in test [2] was 0.25 µg/mL (≈ 0.304 µM) in each case. Moreover, the Activity is on record as 99.97% in test [4], 96.59% in test [5], 99.93% in test [6] and 99.83% in test [7]. Also, the PI in test [3] turned out to be 828.12.

For the compound `CSc1ccc(-n2c(-c3ccc(F)cc3)cc(CN3CCSCC3)c2C)cc1`, the MIC in test [1] and in test [2] was 1 µg/mL (≈ 2.42 µM) each time. In addition, in test [3], the PI is greater than 128.

For the compound `CSc1ccc(-c2cc(CN3CCSCC3)c(C)n2-c2ccc(C(C)C)cc2)cc1`, the MIC in test [1] was determined as 0.5 µg/mL (≈ 1.14 µM); in test [2], 0.125 µg/mL (≈ 0.286 µM). In addition, the PI in test [3] worked out at 286.24.

On to `CCc1ccc(-n2c(-c3ccc(SC)cc3)cc(CN3CCSCC3)c2C)cc1`, for which the MIC in test [1] and in test [2] was 0.25 µg/mL (≈ 0.591 µM) each time. For the same compound, the PI in test [3] is reported as 68.72.

Turning to `CSc1ccccc1-n1c(-c2ccc(F)cc2)cc(CN2CCSCC2)c1C`, the minimal inhibitory concentration (MIC) in test [1] and in test [2] was 8 µg/mL (≈ 19.4 µM) each time. Besides, in test [3], the PI was found to be 4.2.

For the compound `CCCc1ccc(-c2cc(CN3CCSCC3)c(C)n2-c2ccc(SC)cc2)cc1`, the minimum inhibitory concentration (MIC) in test [1] stood at 0.5 µg/mL (≈ 1.14 µM); in test [2] it was 0.25 µg/mL (≈ 0.572 µM). The PI in test [3] is 359.68.

In test [2], `COc1ccccc1-n1c(-c2ccc(F)cc2)cc(CN2CCSCC2)c1C` displayed an MIC greater than 16 µg/mL.

Take `CN[C@@H]1[C@H](O[C@H]2[C@H](O[C@H]3[C@H](O)[C@@H](O)[C@H](N=C(N)N)[C@@H](O)[C@@H]3N=C(N)N)O[C@@H](C)[C@]2(O)C=O)O[C@@H](CO)[C@H](O)[C@H]1O` [STREPTOMYCIN]: the minimal inhibitory concentration (MIC) in test [1] and in test [2] was 0.5 µg/mL (≈ 0.86 µM) throughout. Moreover, the PI in test [3] is listed as greater than 2000.

As for `Cc1c(CN2CCSCC2)cc(-c2ccccc2C(F)(F)F)n1-c1ccc(F)cc1`, the MIC in test [2] was greater than 16 µg/mL.

For the compound `COc1ccc(-n2c(-c3ccc(C(C)C)cc3)cc(CN3CCSCC3)c2C)cc1`, the MIC in test [1] and in test [2] was 0.5 µg/mL (≈ 1.19 µM) in each case. Moreover, the PI in test [3] is given as 9.76.

Take `CSc1ccc(-c2cc(CN3CCSCC3)c(C)n2-c2ccc(C)cc2)cc1`: the MIC in test [1] and in test [2] was 0.25 µg/mL (≈ 0.612 µM) throughout. Further, the PI in test [3] is listed as 73.6.

For the compound `CSc1ccccc1-c1cc(CN2CCSCC2)c(C)n1-c1ccc(F)cc1`, the MIC in test [1] and in test [2] was 16 µg/mL (≈ 38.8 µM) in each case. In test [3], the PI came to 1.39.

Turning to `CSc1ccc(-n2c(-c3ccc(C(C)C)cc3)cc(CN3CCSCC3)c2C)cc1`, the MIC in test [1] and in test [2] was 0.5 µg/mL (≈ 1.14 µM) throughout. In test [3], the PI turned out to be 229.9.

For the compound `Cc1ccc(-c2cc(CN3CCSCC3)c(C)n2-c2ccc(F)cc2)cc1`, the values for the MIC in test [1] and in test [2] were 0.125 µg/mL (≈ 0.328 µM) and 0.25 µg/mL (≈ 0.657 µM), respectively. In test [3], the PI turned out to be 272.16.

As to `COc1ccc(-c2cc(CN3CCSCC3)c(C)n2-c2ccc(C)cc2)cc1`, the MIC was determined as 0.5 µg/mL (≈ 1.27 µM) in test [1] and 0.25 µg/mL (≈ 0.637 µM) in test [2]. For the same compound, in test [3], the PI stood at 46.2.

In test [2], `COc1ccc(-c2cc(CN3CCSCC3)c(C)n2-c2ccc(F)cc2)cc1` came in with an MIC of 0.25 µg/mL (≈ 0.63 µM). For the same compound, in test [3], the PI is on record as greater than 480.

In the case of `CCCc1ccc(-c2cc(CN3CCSCC3)c(C)n2-c2ccc(OC)cc2)cc1`, the figures for the MIC in test [1] and in test [2] were 0.5 µg/mL (≈ 1.19 µM) and 0.25 µg/mL (≈ 0.594 µM), respectively. In addition, the PI in test [3] is greater than 512.

Regarding `CSc1ccc(-n2c(-c3ccc(C)cc3)cc(CN3CCSCC3)c2C)cc1`, the MIC in test [1] and in test [2] was 1 µg/mL (≈ 2.45 µM) throughout. Besides, the PI in test [3] was found to be 69.06.

Consider `COc1ccc(-n2c(-c3ccc(F)cc3)cc(CN3CCSCC3)c2C)cc1`, for which the MIC in test [2] came out at 4 µg/mL (≈ 10.1 µM). In addition, the PI in test [3] amounted to 5.32.

On to `CCc1ccc(-n2c(-c3ccc(OC)cc3)cc(CN3CCSCC3)c2C)cc1`, for which the MIC in test [1] came out at 0.5 µg/mL (≈ 1.23 µM); in test [2], 0.25 µg/mL (≈ 0.615 µM). Also, the PI in test [3] is recorded as 63.04.

Consider `CCc1ccc(-c2cc(CN3CCSCC3)c(C)n2-c2ccc(OC)cc2)cc1`, for which the minimum inhibitory concentration (MIC) in test [1] and in test [2] was 0.5 µg/mL (≈ 1.23 µM) in each case. Moreover, in test [3], the PI turned out to be 36.06.

`COc1ccc(-c2cc(CN3CCSCC3)c(C)n2-c2ccc(C(C)C)cc2)cc1`: the MIC in test [1] and in test [2] was 0.25 µg/mL (≈ 0.594 µM) in each case. Further, the PI in test [3] amounted to 40.88.
